This is a sample that favours compounds with a hit; in the whole collection about 3.6% have one here.
PfHsp90 yeast 2 = growth inhibition of PfHsp90-expressing yeast, primary screen, antimalarial PfHsp90 inhibitor project, S. cerevisiae, BacTiter-Glo luminescence, single point, set 2. BacTiter-Glo ATP, 48 h; yeast lacking PDR1 and PDR3 efflux regulators. inhibition, % at 9.4 µM. 310,000 tested, 0.32% active. AID 504621, 2011;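 active = every replicate shows inhibition above about 80%, whatever the replicate mean, limit read from the data; inconclusive = mean inhibition reaches the set limit but some replicate falls short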;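 also: 0% = DMSO neutral controls and 100% = 20 µM radicicol positive controls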
HIF act = HIF pathway transcriptional activators, primary screen, cell-based, U2OS HRE-luciferase, luminescence; U2OS HRE-luciferase reporter; normalized: DMSO 0%, desferrioxamine 100%; activation, % at 7.5 µM (by protocol); 300,000 tested, 0.32% active;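 active = mean activation of at least 10% of the iron chelator positive control signal, with at least half of replicates also reaching 10%; inconclusive = mean and replicate majority disagree about reaching 10%; inactive = mean and most replicates under 10%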
Beta cell apopt = inhibitors of cytokine-induced beta cell apoptosis, primary screen, luminescence; 300,000 tested, 0.8% active; protection from apoptosis, % (test concentration not listed); INS-1E cytokine-induced death, ATP luminescence, 48 h; percent of positive-control rescue, neutral wells zero;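 active = Every replicate reaches about 75%, or at least half do and their mean reaches it too, limit read from the data; inconclusive = At least half of replicates reach the limit but their mean does not; inactive = Under half of replicates reach the limit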;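 also: 0% = cytokine-treated negative control wells and 100% = positive control rescue; higher means more ATP so stronger rescue from cytokine killing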
SKKanGAS inh = S. pyogenes SKKanGAS growth inhibitors in kanamycin, primary screen, streptokinase expression inhibitor project, SKKanGAS strain, BacTiter-Glo luminescence; 6 h; inhibition, % at 7.5 µM; 300,000 tested, 1.3% active; AID 1662, 2009;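 active = mean replicate score, as percent of positive control median, at least 50; inconclusive = mean below 50 but one replicate at or above 50; inactive = mean and every replicate below 50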;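 also: strain carries kanamycin resistance gene driven by streptokinase promoter and grows in 40 µg/ml kanamycin; loss of luminescence reflects streptokinase promoter inhibition or plain growth inhibition; 0% = median of DMSO wells and 100% = positive control at its reference dose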
CSC inhib = cancer stem cell viability inhibitors, primary screen, luminescence; cancer stem cell-like cells viability; inhibition, % at 7.5 µM; 300,000 tested, 1.1% active; AID 2717, 2010; in the data active = inhibition above about 75%; inconclusive = no clear call, values can overlap the other calls; tested in HMLE shEcad cells
T cruzi repl = inhibitors of intracellular T. cruzi growth, primary screen, luminescence, NIH3T3 host cells; T. cruzi beta-gal in NIH3T3, 90 h; inhibition, % (test concentration not listed); 300,000 tested, 1.4% active; AID 1885, 2009;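 active = mean inhibition across valid replicates above about 55%, limit read from the data; inconclusive = mean below that limit but half or more replicates reach it; inactive = mean below it, under half of replicates reach it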;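 also: signal also drops with host cell toxicity which is not excluded here; 0% = plate median of DMSO wells and 100% = zero luminescence signal; higher percent means less beta-gal luminescence so fewer parasites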
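Incubation – ≥90 h infection period, 3 h prior cell attachment · System – NIH/3T3 fibroblasts plus reporter T. cruzi · Doses – compound pinned at 50 nL/well, DMSO · Read-out basis – percent inhibition of parasite-derived β-gal signal · Signal – luminescent β-galactosidase signal after 60 min lysis · Also added – 5000 T. cruzi trypomastigotes/well · Medium – Low-serum DMEM with 2% FBS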
* marks the source's active call; other numbers are inactive results; ? = inconclusive; . = no result shown.

SMILES	PfHsp90 yeast 2	HIF act	Beta cell apopt	SKKanGAS inh	CSC inhib	T cruzi repl
CN(C(=O)c1ccc(NC(=O)Cc2ccc(NC(=O)C3CCCN(C(=O)CCc4ccccc4)C3)cc2)cc1)C1CCCC1 (stereo not drawn)	-2	.	.	.	.	.
O=C(Nc1cccc(S(=O)(=O)N2CCCCCC2)c1)C1CCN(C(=O)c2ccc(F)cc2)CC1	.	1	-2	11	2	16
CCCN(CCC)S(=O)(=O)c1ccc(NC(=O)c2cc(C(=O)OC)cc([N+](=O)[O-])c2)cc1	10	-1	-8	6	16	74*
COc1ccc(Cc2nnc(N/N=C/c3ccc(O)cc3O)[nH]c2=O)cc1OC	-19	0	36	-2	91*	-14
COc1ccccc1C1NC=C([N+](=O)[O-])C=C1[N+](=O)[O-] (stereo not drawn)	5	0	3	-2	.	78*
CCC(C)[C@@H](N)C(=O)N/N=C/c1ccc2ncccc2c1 (stereo partly drawn)	-2	0	-7	-3	12	-11
CC(Oc1cccc(Cl)c1)C(=O)Nc1cc(S(=O)(=O)N2CCOCC2)ccc1N1CCCCC1 (stereo not drawn)	-27	1	110*	36	-3	47
N#CCCCc1cc2cc(F)ccc2cn1	-14	.	-15	.	-17	.
Cc1cc(C)cc(NC(=O)C(OC(=O)c2ccc(NC(=O)CC#N)cc2)c2ccccc2)c1 (stereo not drawn)	.	0	6	57*	.	-4
NC(=O)N/N=C/c1ccccc1OCC(=O)NCc1ccccc1	-5	-1	-4	-11	-4	10
Cc1c([N+](=O)[O-])c(C(=O)NC2CCCCC2)nn1C	10	0	-1	-2	-11	7
CCc1cccc(N=c2c([N+](=O)[O-])nn(-c3ccc4c(c3)OCCO4)n2O)c1	-37	0	1	8	14	70*
C=CCNc1nc(N(c2ccccc2)c2ccccc2)nc(-n2ccnc2)n1	2	-1	0	18	50	36
CCCCC(CCC(=O)O)(C(=O)OCC)c1csc(Nc2ccc(C)cc2)n1 (stereo not drawn)	-23	0	-11	8	0	-12
Cc1ccc2nc(N(CCCN(C)C)C(=O)c3cc4ccccc4oc3=O)sc2c1	-30	-9	-8	1	.	60*
CC(=O)Oc1c(C)cc(Cl)cc1C(=O)Nc1ccc([N+](=O)[O-])cc1Cl	15	4	106*	.	120*	48
Cc1cnc(=O)[nH]c1SCc1ccc([N+](=O)[O-])cc1	-12	-1	-7	-1	-25	7
CO[C@H]1C=CO[C@@]2(C)Oc3c(C)c(O)c4c(O)c(c5c(nc6cc(C)ccn65)c4c3C2=O)NC(=O)C(C)=CC=C[C@H](C)[C@H](O)[C@@H](C)[C@@H](O)[C@@H](C)[C@H](OC(C)=O)[C@@H]1C	.	0	.	105*	.	-1
O=C(Cn1ncc(Cl)c(Cl)c1=O)NCC1CCCCC1	-25	.	-8	.	100*	.
COc1ccc(CNC(=S)Nc2cccc(OC)c2)cc1	-13	1	.	-1	11	0
COCCN1C(=O)/C(=C/c2ccc(OCc3ccc(C(=O)O)cc3)c(OC)c2)SC1=Nc1ccccc1	-7	1	.	91*	19	19
CCOC(=O)c1c(NS(=O)(=O)Cc2ccccc2)sc2c1CCCC2	.	0	1	1	6	-5
O=C(c1ccc2ccccc2c1)N1CCN(S(=O)(=O)/C=C/c2ccccc2)CC1	-29	0	-3	4	-13	55*
O=[N+]([O-])c1cc(Cl)cc(/C=N\Nc2ccccn2)c1O	.	21*	109*	102*	112*	57*
Cc1cccc(NC(=O)Nc2ccncc2)c1	16	0	7	4	-6	65*
COc1ccc(S(=O)(=O)NCC2CCCN(Cc3ccc(OC)cc3F)C2)cc1 (stereo not drawn)	14	1	-1	82*	-11	1
O=C1C2C3C=CC(CNS(=O)(=O)c4ccccc4[N+](=O)[O-])(O3)C2C(=O)N1c1ccccc1 (stereo not drawn)	111*	-1	3	-2	.	-1
Cc1ccc(C(=O)CC(=O)c2ccc(C)cc2O)cc1	5	8	-3	62*	12	-6
CCOc1ccc2nc(NC(=S)N(C)C)sc2c1	.	0	37	18	.	41
